What is called IC50 is the midpoint of a concentration-inhibition curve. A lower IC50 goes with greater potency in that assay. The solubility is the concentration that dissolves in the medium under given conditions. A lower solubility goes with little dissolved substance.

This is an account of results in paper PMC9051311 (RSC Advances, 2020).

Series [1] deals with T1, ACE (E.C. 3.4.15.1) from the lungs of rabbits (Oryctolagus cuniculus, UniProt P12822).
T1 sequence (P12822 34-1310): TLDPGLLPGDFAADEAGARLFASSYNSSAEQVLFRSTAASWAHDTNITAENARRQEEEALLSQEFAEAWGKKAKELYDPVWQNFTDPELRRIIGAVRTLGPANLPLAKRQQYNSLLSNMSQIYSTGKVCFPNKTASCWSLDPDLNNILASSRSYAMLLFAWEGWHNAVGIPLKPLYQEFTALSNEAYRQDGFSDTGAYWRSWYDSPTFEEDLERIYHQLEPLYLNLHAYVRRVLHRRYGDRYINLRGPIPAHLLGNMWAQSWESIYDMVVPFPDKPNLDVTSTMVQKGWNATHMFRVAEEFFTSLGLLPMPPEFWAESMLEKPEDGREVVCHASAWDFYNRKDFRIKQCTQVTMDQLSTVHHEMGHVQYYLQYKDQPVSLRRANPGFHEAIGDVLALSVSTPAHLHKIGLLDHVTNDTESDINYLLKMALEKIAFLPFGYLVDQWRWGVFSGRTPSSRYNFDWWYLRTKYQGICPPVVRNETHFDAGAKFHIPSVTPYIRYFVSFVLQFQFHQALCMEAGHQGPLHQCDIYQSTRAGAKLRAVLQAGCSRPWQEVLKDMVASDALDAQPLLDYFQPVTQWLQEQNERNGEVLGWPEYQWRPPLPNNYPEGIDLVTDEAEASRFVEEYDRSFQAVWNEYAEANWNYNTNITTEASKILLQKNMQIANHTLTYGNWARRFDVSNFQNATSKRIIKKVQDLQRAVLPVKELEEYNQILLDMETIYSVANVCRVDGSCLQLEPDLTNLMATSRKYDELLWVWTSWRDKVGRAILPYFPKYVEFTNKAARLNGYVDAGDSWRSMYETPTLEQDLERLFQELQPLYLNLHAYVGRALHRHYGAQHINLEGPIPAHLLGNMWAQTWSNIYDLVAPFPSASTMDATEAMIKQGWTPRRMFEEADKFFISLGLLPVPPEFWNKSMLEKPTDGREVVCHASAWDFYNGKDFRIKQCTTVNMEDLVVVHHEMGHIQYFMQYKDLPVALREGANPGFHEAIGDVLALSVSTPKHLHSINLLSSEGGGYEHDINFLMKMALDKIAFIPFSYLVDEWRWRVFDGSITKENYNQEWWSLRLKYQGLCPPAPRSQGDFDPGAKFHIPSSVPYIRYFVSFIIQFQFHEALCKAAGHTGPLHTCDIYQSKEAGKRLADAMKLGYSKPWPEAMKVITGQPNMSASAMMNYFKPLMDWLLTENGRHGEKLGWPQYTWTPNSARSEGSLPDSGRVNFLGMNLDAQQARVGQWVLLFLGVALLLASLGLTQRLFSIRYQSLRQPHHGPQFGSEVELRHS
The series can be described thus: ACE inhibitory. In kind it is biochemical, rabbit. The essentials: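 Rabbit-lung ACE (solution at 25 mU mL−1) pre-incubated with sample for 10 min at 37 °C, then 30 min at 37 °C with HHL (10 mM solution in PBS). Stopped with 1 M HCl. Hippuric acid extracted into ethyl acetate, dried under vacuum, redissolved in water and read at A250 against a hippuric acid standard curve. Captopril positive control. % inhibition corrected for blanks; IC50 by non-linear regression; triplicate.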

The nature of series [2]: Observed solubility of the peptide in water. The series is classed as physicochemical.

No end group written: not given here. Bounds are passed on as bounds.

In turn, “ETSGMKPTEL [ETSGMKPTEL, Glu–Thr–Ser–Gly–Met–Lys–Pro–Thr–Glu–Leu]” displayed a concentration for half-maximal inhibition (IC50) in series [1] of 2.15 ± 0.016 µM.
Regarding “ISSMGILVCL [ISSMGILVCL, Ile–Ser–Ser–Met–Gly–Ile–Leu–Val–Cys–Leu]”, it took 3.88 ± 0.004 µM to reach half-maximal inhibition in series [1] (IC50). In series [2], the solubility is at least 5000 µg/mL.
